The record followed here is ChEMBL document CHEMBL3120086, “Bioactive compounds from Vitex leptobotrys” (J Nat Prod, 2014).

Molecules are shown by their SMILES.

The nature of series [1]: Selectivity index, ratio of cytotoxicity towards human Akata cells to EC50 for EBV infected in human Akata cells. Particulars: read-out: Selectivity Index. Type of series: toxicity, cell-based.
Another series has as its system Human gammaherpesvirus 4. Put plainly: Antiviral activity against EBV infected in human Akata cells by DNA hybridization assay. Type of series: functional, organism-based. The note with it: human gammaherpesvirus 4, Akata. An outline of the steps:
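Under an NIAID agreement, testing was done at Southern Research Institute as part of a 21-virus panel. EBV activity was assessed in Akata cells by DNA hybridization, and EC50 values were derived.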

Series [2] has as its system Human immunodeficiency virus 1. Put plainly: Antiviral activity against HIV-1 3B/H9 infected in human HOG.R5 cells transfected with HIV1 LTR-GFP assessed as inhibition of viral replication at 15.9 uM by fluorescence analysis. Type of series: functional. Particulars: Human immunodeficiency virus 1, 3B.
Series [3] relates to Human immunodeficiency virus 1. As to the kind of experiment: Antiviral activity against HIV-1 3B/H9 infected in human HOG.R5 cells transfected with HIV1 LTR-GFP assessed as inhibition of viral replication by fluorescence analysis. Type of series: functional, organism-based. Particulars: Human immunodeficiency virus 1, 3B.
The nature of series [4]: Cytotoxicity against human HOG.R5 cells infected with HIV-1 3B. Type of series: cell-based. An outline of the steps: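 Cytotoxicity was run in parallel with the anti-HIV assay, in the same GFP-reporter HOG·R5 line (HOS cells expressing CD4/CCR5). Cell-growth inhibition of the host cells was measured.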
Series [5] has as its system Human immunodeficiency virus 1. Put plainly: Antiviral activity against HIV-1 3B/H9 infected in human HOG.R5 cells transfected with HIV1 LTR-GFP assessed as inhibition of viral replication at 10 ug/ml by fluorescence analysis. Type of series: functional. The note with it: Human immunodeficiency virus 1, 3B.

Turning to `O[C@]12CO[C@@H](c3ccc4c(c3)OCO4)[C@@]1(O)CO[C@@H]2c1ccc2c(c1)OCO2`, the selectivity ratio in series [1] came to 1.2. It took 67 µM to reach a half-maximal effect with Human gammaherpesvirus 4 (EC50).
Regarding `COc1cc(OC)c(C(=O)/C=C/c2ccc(O)cc2)c(OC)c1`, the inhibition (in general, the relative decrease from the control value, in per cent) at 15.9 µM in series [2] was determined as 77%. For the same compound, the IC50 (commonly the concentration that inhibits the measured activity by half) in series [3] is under 15.2 µM. Moreover, the selectivity ratio in series [1] is 3.5. The EC50 (as a rule, the concentration at which the effect is half-maximal) with Human gammaherpesvirus 4 was 15 µM. The midpoint of cytotoxicity in series [4], the CC50, lay at 24.4 µM.
`C=Cc1c(C)c2cc3nc(c4c5[nH]c(cc6nc(cc1[nH]2)C(C)=C6CC)c(C)c5C(=O)[C@@H]4C(=O)OC)[C@@H](CCC(=O)O)[C@@H]3C` [PHEOPHORBIDE A]: in series [5], the inhibition at 10 µg/mL amounted to 80%.
